# Bioassay records from PubChem.
# Hits are enriched below; roughly 2.3% of the tested compounds scored in any of these assays.
# PDI turbidity: blocks human protein disulfide isomerase activity | 0.052% of 350,000 active | PDI insulin aggregation turbidity, A650, 90 min | P07237 | inhibition, % at 10 µM;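 active = mean inhibition across replicates of 30% or more, whatever share of single replicates reach that level; inconclusive = mean inhibition below 30% while every single replicate reaches 30%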
# Target sequence (P07237 whole entry, looked up): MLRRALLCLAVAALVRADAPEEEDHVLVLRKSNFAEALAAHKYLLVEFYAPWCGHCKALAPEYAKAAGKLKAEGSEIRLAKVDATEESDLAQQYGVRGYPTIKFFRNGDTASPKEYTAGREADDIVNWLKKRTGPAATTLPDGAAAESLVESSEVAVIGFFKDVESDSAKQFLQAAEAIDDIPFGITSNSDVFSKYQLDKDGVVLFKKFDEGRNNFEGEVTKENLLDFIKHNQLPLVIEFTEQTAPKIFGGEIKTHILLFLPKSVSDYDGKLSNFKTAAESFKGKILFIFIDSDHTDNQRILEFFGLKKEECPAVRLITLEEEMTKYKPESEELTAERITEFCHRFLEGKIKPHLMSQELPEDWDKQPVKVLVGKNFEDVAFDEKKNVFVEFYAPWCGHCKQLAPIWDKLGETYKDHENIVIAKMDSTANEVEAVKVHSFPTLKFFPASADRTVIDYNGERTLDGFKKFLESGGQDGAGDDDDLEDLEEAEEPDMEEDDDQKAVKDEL
# ERp5 inh: inhibitors of human ERp5. AID 651711. Q15084. inhibition, % at 9.99 µM. ERp5 insulin aggregation, absorbance 650 nm, 90 min. 0.05% of 350,000 active;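 active = mean replicate inhibition above about 25%, with every replicate also reaching it, limit read from the data, passing the limit was not always enough; inconclusive = only one of those two criteria met; inactive = neither criterion met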
# DENV2 CPE rescue: inhibitors of DENV2 cytopathic effect; DENV2-infected cells, cytopathic effect rescue, plate reader; CPE inhibition, % at 9.99 µM; 1.7% of 350,000 active; in the data active = CPE inhibition above about 20%, passing the limit was not always enough; inconclusive = no clear call, values can overlap the other calls; tested in BHK-21 cells;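 also: 0% = median of neutral control wells and 100% = median of positive control wells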
# C2C12 statin: protects C2C12 myotubes from simvastatin toxicity; AID 602340; 0.78% of 330,000 active; ATP luminescence, 48 h; scaled: DMSO 0, geranylgeraniol control 100; rescue of ATP level, % at 7.49 µM;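 active = mean ATP rescue above about 67%, or every replicate alone reaching that limit, limit read from the data, passing the limit was not always enough; inconclusive = no clear call, values can overlap the other calls; inactive = mean under the limit and some replicate under it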;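 also: myotubes were challenged with 10 µM simvastatin during compound exposure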
# Cneo AK release: causes C. neoformans cell lysis | adenylate kinase release luminescence, 4 h; normalised: neutral wells 0, clomiphene wells 100 | lysis activity, % at 15 µM | 0.2% of 360,000 active | AID 651654;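 active = mean lysis activity across replicates of at least 80%, whatever share of replicates individually reach that level; inactive = mean lysis activity below 80%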
#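 Material: C. neoformans cells | Amount: Yeast cell density of 5 × 10^6 cells/mL | Medium: Fresh YPD growth medium | Dosing: Single dose | Times: Static 4 h at 37 °C with compound, 1 h detection | Detection: AK luminescence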
# CFTR F508del cor: CFTR F508del correction in bronchial cells; CFBE cells, YFP halide quenching; stimulated with forskolin plus potentiator P3; % fluorescence drop versus neutral controls; activity (quench increase), % at 7.58 µM; 0.36% of 350,000 active;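 active = mean added fluorescence quench of at least 8% versus neutral control, with both replicates also reaching 8%; inconclusive = only one of the mean or replicate conditions met; inactive = mean below 8% and not both replicates reaching 8%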;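 also: cells transiently co-express mutant CFTR-F508del with the halide-sensitive YFP; corrector assay measuring rescue of mutant channel to the surface after 24 h compound exposure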
# * = called active by the depositor; ? = inconclusive; nt = not tested or not shown.
SMILES,PDI turbidity,ERp5 inh,DENV2 CPE rescue,C2C12 statin,Cneo AK release,CFTR F508del cor
C/C=C/c1ccc([C@H]2[C@@H](CO)N3C(=O)CN(S(=O)(=O)c4cccc(F)c4)C[C@@H]23)cc1,nt,4,43*,nt,nt,-2
CO[C@H]1CN(C)C(=O)c2cc(NC(=O)C3CC3)ccc2OC[C@H](C)N(Cc2cccnc2)C[C@H]1C,nt,1,3,-8,49,1
CO[C@@H]1CN(C)C(=O)c2cc(NS(C)(=O)=O)ccc2OC[C@H](C)N(C(=O)C2CCCCC2)C[C@@H]1C,nt,7,16,3,0,-4
O=CNc1cc(-c2ccc(C(=O)NC3CC3)cc2)cn2c(-c3ccccc3)cnc12,-1,-8,?,-11,-1,14*
COc1ccc(S(=O)(=O)Nc2ccc3c(c2)C(=O)N([C@@H](C)CO)C[C@H](C)[C@H](CN(C)Cc2ccncc2)OCCCC[C@@H](C)O3)cc1,nt,-5,13,nt,-2,0
C=CCOC(=O)c1ccc(-n2cncn2)nc1,0,nt,nt,134*,0,nt
CC1C(=O)N(Cc2cn(CC3CCCCC3)nn2)CCS(=O)(=O)N1Cc1ccc(-c2ccc(Cl)c(Cl)c2)cc1 (stereo not given),-4,7,57*,-5,nt,-3
COc1ccccc1-c1cn(CC[C@H]2CC[C@H](NS(=O)(=O)c3ccccc3C)[C@@H](CO)O2)nn1,nt,2,7,6,3,4
CCS(=O)(=O)N[C@@H]1C=C[C@H](CC(=O)Nc2ccc(-c3ccccc3)cc2)O[C@@H]1CO,nt,-6,70*,-8,22,1
Cc1cccc(-n2ncc3c(NCCc4ccc(S(N)(=O)=O)cc4)ncnc32)c1,12,2,0,105*,-2,5
C[C@@H]1CN([C@H](C)CO)C(=O)Cc2cc(NS(=O)(=O)c3ccc(Cl)cc3)ccc2O[C@H]1CN(C)S(=O)(=O)c1ccccc1,nt,2,0,35,0,1
CC(=O)N1[C@H](CO)[C@@H](c2ccccc2)[C@H]1CN(CC(C)C)C(=O)c1ccccn1,nt,5,11,3,-2,0
CCOc1cc(C)c(Cl)cc1S(=O)(=O)N(C)C,2,nt,nt,15,5,nt
C[C@@H]1CN([C@H](C)CO)C(=O)c2cc(NC(=O)Nc3ccc4c(c3)OCO4)ccc2O[C@@H](C)CCCCO[C@H]1CN(C)S(=O)(=O)c1ccc(Cl)cc1,nt,0,38*,nt,-10,0
CC(=O)NC(c1ccc(Cl)cc1Cl)c1ccc2cccnc2c1O (stereo not given),0,1,2,4,-1,10*
Cc1ccccc1S(=O)(=O)N1CC[C@@H]2[C@@H](CO)N(C)c3ccc(-c4cccc(F)c4)cc3[C@@H]21,nt,nt,44*,-16,-16,0
O=C(c1cccc(F)c1)N1CCCCN2[C@H](C1)[C@H](c1ccc(-c3ccccc3)cc1)[C@@H]2CO,nt,28*,-12,nt,1,-2
COCCn1nnnc1CN(CCc1ccc(OC)c(OC)c1)Cc1cc2ccc(C)cc2[nH]c1=O,-2,nt,nt,103*,nt,nt
COc1ccc(Oc2coc3c(CN(C)C)c(O)ccc3c2=O)cc1,4,nt,nt,118*,-7,nt
CCCNC(=O)[C@@H]1[C@@H](CO)[C@@H]2Cn3c(ccc(-c4ccccc4)c3=O)[C@H]1N2Cc1ccccc1F,nt,-3,-3,1,0,1
Cc1noc(C)c1S(=O)(=O)Nc1ccc2c(c1)C(=O)N([C@H](C)CO)C[C@H](C)[C@H](CN(C)C(=O)Nc1ccccc1)OCCCC[C@@H](C)O2,nt,2,89*,nt,-9,0
Cc1ccc(NC(=O)CSC2=NN3CCCC(=O)N=C3S2)c(C)c1,1,0,1,3,0,9.7*
CCOC(=O)c1ccc(NC(=O)c2ccc(NC(=O)c3ccccc3)cc2)cc1,-14,nt,nt,6,1,nt
Cc1cc2c(=Cc3ccc(N(C)C)cc3)c3ccccc3n2[n+]1C,-4,-7,17,nt,nt,-1
C[C@@H]1CN([C@H](C)CO)C(=O)c2cc(C3=CCCC3)cnc2O[C@@H]1CN(C)Cc1ccc(C(=O)O)cc1,nt,-1,15,13,-1,1
SMILES,PDI turbidity,ERp5 inh,DENV2 CPE rescue,C2C12 statin,Cneo AK release,CFTR F508del cor
N#C[C@@H]1[C@H](c2ccccc2-c2ccc(F)cc2)[C@H](CO)N1c1ncc(-c2ccccc2)s1,nt,-4,-8,nt,nt,2
Cc1cc(C)c(NC(=S)N(Cc2cccnc2)Cc2ccco2)c(C)c1,3,-7,49*,-1,-1,3
CCC(=O)NCCc1nc2ccccc2n1CC(=O)c1ccccc1,nt,-8,76*,15,-1,3
CCC(CCC(=O)Nc1ccn(-c2ccccc2)n1)C(=O)O (stereo not given),5,nt,nt,121*,6,nt
CCCNC(=O)C[C@@H]1CC[C@H]2[C@@H](COc3ccc(NC(=O)c4cccc(F)c4)cc3C(=O)N2C)O1,nt,4,-6,-11,-2,2
O=C/C=C/c1ccc(/C=C/c2ccccc2)cc1,nt,2,14,nt,-31,-3
COc1ccc2c3c(n(C)c2c1)[C@H](CO)NCC31CN(C(=O)Nc2ccccc2F)C1,nt,-7,41*,nt,nt,-1
COc1ccccc1CN(C)C[C@H]1OCc2ccccc2-c2c(n(C)c3ccccc23)C(=O)N([C@@H](C)CO)C[C@@H]1C,nt,-4,-9,nt,nt,1
Nc1nnc(-c2ccccc2)c(-c2ccccc2)n1,-1,nt,nt,121*,0,nt
O=C(Nc1ccccc1F)N1C[C@H]2[C@@H](c3ccccc31)[C@H](CO)N2C(=O)C1CCCC1,nt,-1,-15,6,-3,4
CN(C)CCCN1c2ccc3ccccc3c2Sc2cccc(Cl)c21,-1,1,-3,nt,nt,1
COC(=O)c1ccccc1-c1c2ccc(=N)cc-2oc2cc(N)ccc12,-8,-17,0,-171,-1,62*
COc1ccc(C(=O)N2c3ccc(F)cc3CCC2C)cc1OC (stereo not given),5,nt,nt,5,-1,nt
O=C(O)CN1C(=O)NC2(CCc3ccccc32)C1=O (stereo not given),18,2,3,-4,-2,0
COc1ccc2c3c(n(C)c2c1)[C@@H](CO)N(C(=O)c1ccc(F)cc1)CC31CCN(C(C)=O)CC1,nt,6,20,nt,nt,-4
